Assay results reported in ChEMBL document CHEMBL1142963, “Novel sigma receptor ligands: synthesis and biological profile” (J Med Chem, 2007).
The source made the active and inactive calls. The rule behind the calls is not given here.

Columns and labels:
[1] = target: 5-hydroxytryptamine receptor 4 (Cavia porcellus, UniProt O70528); assay: Displacement of [3H][…] from guinea pig cortex 5HT4 receptor
Summary of the method: (§1)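 Rat brain tissue by target: striatum for D1, D2 and DAT; olfactory tubercle for D3; cortex for muscarinic, 5-HT3, 5-HT2A, α1, α2, H1, NMDA and SERT; guinea pig cortex for 5-HT4. Inhibitors at seven to nine concentrations. After incubation, samples were filtered on glass fibre filters, washed three times with ice-cold buffer and counted by liquid scintillation. Ki values were derived by curve fitting.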

D(2) dopamine receptor = D(2) dopamine receptor (Rattus norvegicus, UniProt P61169); assay: Displacement of [3H]spiperone from rat striatum dopamine D2 receptor; summary of the method: as §1
D(2) dopamine receptor, sequence (P61169 whole entry): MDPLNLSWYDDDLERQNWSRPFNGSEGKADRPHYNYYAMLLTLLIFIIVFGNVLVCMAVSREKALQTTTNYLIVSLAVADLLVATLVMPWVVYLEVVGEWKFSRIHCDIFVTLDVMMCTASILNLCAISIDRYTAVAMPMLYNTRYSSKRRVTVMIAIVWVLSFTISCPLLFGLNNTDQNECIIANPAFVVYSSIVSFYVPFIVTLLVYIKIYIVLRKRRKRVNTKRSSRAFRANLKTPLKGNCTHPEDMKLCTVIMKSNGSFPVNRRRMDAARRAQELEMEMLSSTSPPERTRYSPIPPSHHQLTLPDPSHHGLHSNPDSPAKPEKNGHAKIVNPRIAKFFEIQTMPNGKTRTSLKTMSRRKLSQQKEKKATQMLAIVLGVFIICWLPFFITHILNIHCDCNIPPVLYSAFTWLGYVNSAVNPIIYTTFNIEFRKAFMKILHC

Glutamate NMDA receptor = assay: Displacement of [3H]CGP-39653 from rat cortex NMDA receptor; summary of the method: as §1
[2] = target: Sodium-dependent serotonin transporter (Rattus norvegicus, UniProt P31652); assay: Displacement of [3H]citalopram from rat cortex SERT; summary of the method: as §1
Sodium-dependent serotonin transporter, sequence (P31652 whole entry): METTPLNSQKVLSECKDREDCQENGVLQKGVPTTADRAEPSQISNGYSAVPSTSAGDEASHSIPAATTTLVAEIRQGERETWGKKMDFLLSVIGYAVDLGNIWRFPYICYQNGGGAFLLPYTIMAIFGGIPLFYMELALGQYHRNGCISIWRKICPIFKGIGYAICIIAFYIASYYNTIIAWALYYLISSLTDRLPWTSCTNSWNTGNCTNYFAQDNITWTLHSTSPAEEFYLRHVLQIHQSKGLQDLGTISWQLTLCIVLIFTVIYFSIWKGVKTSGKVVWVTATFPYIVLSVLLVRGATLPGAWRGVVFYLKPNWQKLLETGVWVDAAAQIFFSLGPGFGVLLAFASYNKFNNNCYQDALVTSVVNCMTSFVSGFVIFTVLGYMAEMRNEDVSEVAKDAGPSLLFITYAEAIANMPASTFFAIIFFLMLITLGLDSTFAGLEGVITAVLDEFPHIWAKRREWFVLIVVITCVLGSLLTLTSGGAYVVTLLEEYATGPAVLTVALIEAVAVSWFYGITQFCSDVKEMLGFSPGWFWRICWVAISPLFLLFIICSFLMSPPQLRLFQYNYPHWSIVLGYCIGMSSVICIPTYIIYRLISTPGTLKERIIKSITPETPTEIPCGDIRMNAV

[3] = target: T1, 5-hydroxytryptamine receptor 3A (Rattus norvegicus, UniProt P35563); assay: Displacement of [3H]LY278584 from rat cortex 5HT3 receptor; summary of the method: as §1
T1 sequence (P35563 whole entry): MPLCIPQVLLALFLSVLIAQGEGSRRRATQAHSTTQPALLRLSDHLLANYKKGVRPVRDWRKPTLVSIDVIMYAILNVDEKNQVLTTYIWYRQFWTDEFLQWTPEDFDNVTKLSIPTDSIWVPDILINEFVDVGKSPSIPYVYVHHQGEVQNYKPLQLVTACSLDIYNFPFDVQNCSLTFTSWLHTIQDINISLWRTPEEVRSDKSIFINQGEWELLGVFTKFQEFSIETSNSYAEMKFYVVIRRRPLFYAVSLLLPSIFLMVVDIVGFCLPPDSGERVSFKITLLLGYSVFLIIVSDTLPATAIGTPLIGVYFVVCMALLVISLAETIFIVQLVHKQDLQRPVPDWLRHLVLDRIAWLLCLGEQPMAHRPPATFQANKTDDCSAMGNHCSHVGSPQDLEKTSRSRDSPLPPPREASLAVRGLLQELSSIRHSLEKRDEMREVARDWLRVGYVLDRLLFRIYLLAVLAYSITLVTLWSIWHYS

[4] = target: Sodium-dependent dopamine transporter (Rattus norvegicus, UniProt P23977); assay: Displacement of [3H]WIN-35428 from rat striatum DAT; summary of the method: as §1
Sodium-dependent dopamine transporter, sequence (P23977 whole entry): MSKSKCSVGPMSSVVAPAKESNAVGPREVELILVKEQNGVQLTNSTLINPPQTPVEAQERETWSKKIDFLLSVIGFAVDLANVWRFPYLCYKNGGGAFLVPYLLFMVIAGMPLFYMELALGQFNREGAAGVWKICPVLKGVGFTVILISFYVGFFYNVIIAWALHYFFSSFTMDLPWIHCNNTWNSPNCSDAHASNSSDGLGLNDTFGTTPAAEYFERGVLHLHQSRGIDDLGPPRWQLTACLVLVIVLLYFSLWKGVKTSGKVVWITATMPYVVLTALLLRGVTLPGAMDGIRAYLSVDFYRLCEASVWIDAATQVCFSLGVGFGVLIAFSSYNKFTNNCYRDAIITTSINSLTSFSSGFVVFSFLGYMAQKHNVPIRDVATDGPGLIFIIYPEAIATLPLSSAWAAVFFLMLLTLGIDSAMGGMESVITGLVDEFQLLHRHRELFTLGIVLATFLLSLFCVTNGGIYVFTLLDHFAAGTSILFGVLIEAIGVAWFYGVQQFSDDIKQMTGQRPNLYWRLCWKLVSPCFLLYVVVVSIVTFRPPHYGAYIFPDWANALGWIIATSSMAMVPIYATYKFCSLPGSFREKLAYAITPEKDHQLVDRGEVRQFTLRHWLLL

D(1A) dopamine receptor = D(1A) dopamine receptor (Rattus norvegicus, UniProt P18901); assay: Displacement of [3H]SCH-23390 from rat striatum dopamine D1 receptor; summary of the method: as §1
D(1A) dopamine receptor, sequence (P18901 whole entry): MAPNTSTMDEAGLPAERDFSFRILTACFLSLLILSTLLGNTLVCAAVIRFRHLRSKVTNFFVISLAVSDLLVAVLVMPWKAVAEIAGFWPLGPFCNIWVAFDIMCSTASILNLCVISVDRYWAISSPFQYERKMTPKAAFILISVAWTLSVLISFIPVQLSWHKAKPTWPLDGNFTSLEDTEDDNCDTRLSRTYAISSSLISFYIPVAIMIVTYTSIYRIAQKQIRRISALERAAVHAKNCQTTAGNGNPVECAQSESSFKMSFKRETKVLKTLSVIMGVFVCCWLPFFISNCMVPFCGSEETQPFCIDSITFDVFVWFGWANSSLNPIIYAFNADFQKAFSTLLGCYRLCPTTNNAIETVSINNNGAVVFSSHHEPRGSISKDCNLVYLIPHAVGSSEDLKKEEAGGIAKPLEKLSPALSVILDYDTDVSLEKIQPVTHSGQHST

[5] = target: T2, Adrenergic receptor alpha-1 (Rattus norvegicus, UniProt P15823+P23944+P43140); assay: Displacement of [3H]prazosin from rat cortex adrenergic alpha-1 receptor; summary of the method: as §1
T2 sequence (P15823 whole entry): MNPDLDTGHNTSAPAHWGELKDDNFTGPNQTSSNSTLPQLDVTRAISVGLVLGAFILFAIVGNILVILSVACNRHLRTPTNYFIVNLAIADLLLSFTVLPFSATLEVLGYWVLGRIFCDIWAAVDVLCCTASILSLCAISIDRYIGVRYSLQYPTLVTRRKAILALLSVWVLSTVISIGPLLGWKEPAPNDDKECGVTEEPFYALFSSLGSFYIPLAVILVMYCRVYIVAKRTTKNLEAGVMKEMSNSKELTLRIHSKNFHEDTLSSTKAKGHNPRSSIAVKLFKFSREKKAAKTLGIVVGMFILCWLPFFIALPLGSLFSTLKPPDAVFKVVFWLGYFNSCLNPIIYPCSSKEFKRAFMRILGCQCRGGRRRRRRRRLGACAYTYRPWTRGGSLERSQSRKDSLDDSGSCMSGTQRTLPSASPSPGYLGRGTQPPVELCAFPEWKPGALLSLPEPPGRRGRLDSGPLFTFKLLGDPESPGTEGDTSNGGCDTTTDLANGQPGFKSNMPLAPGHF
T2 sequence (P23944 whole entry): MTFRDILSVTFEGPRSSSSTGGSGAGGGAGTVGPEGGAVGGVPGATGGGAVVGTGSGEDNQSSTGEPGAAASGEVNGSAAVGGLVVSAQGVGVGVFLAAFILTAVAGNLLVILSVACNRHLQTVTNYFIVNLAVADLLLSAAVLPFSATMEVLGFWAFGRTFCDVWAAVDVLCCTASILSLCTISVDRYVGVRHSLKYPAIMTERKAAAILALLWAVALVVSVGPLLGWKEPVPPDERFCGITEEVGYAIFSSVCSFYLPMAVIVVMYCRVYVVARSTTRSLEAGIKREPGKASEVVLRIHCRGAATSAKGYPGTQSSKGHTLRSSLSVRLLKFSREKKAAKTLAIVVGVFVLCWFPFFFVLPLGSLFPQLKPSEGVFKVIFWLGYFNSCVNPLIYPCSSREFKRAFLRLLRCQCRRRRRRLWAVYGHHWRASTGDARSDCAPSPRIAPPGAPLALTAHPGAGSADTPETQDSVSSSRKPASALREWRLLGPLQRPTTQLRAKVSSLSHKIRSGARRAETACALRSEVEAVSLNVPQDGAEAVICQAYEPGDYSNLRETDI
T2 sequence (P43140 whole entry): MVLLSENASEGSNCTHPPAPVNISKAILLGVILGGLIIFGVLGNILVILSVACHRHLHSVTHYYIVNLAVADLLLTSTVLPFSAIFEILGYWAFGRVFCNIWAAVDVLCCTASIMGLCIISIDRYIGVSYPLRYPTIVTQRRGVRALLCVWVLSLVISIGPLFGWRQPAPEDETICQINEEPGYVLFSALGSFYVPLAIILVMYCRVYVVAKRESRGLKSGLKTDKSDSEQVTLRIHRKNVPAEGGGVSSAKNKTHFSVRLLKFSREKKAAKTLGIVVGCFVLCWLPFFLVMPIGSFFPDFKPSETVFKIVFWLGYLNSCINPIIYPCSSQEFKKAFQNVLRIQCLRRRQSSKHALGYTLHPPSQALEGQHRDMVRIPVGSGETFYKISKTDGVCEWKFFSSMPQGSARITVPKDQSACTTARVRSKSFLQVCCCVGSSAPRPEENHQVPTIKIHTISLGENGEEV

Histamine H1 receptor = Histamine H1 receptor (Rattus norvegicus, UniProt P31390); assay: Displacement of [3H]pyrilamine from rat cortex histamine H1 receptor; summary of the method: as §1
Histamine H1 receptor, sequence (P31390 whole entry): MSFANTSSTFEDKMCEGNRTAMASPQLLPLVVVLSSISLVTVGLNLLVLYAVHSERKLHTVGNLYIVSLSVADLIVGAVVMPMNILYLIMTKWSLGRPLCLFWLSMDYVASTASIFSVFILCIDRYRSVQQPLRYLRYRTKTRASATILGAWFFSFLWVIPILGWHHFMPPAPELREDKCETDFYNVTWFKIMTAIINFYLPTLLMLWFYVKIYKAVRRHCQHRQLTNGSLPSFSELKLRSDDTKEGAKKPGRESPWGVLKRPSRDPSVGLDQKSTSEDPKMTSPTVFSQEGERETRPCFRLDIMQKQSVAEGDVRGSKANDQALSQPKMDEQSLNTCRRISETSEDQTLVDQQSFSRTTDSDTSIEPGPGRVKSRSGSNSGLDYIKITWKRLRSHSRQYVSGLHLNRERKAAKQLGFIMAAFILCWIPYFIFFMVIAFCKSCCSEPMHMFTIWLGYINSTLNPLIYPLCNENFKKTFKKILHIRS

Rattus norvegicus [6] = species on record: Rattus norvegicus; assay: Increase in TG-2 expression in albino Wistar rat primary 14 DIV astroglial cell at 25 uM after 24 hrs by CLSM analysis; assay type: functional
Summary of the method: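 Astrocytes at 14 DIV were treated with 25 µM for 24 h and fixed in 4% paraformaldehyde for 20 min. They were blocked with 1% normal serum for 1 h, then incubated overnight with anti-TG-2 monoclonal (1:500), followed by FITC and TRITC anti-IgG (1:64, 2 h each). Confocal imaging at fixed settings measured cytosolic and nuclear fluorescence intensity versus control after nonspecific subtraction.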

Rattus norvegicus [7] = species on record: Rattus norvegicus; assay: Increase of caspase 3 cleavage in albino Wistar rat primary astroglial cells at 25 uM after 24 hrs relative to control; assay type: functional
Summary of the method: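 Primary astrocytes from 1–2-day-old Wistar rat brains were grown 14 DIV, then exposed to ligand 25 µM for 24 h. Cells were lysed and sonicated, and 30 µg protein was run on 10% SDS-PAGE. Mean ± SD of four experiments; t test.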

[8] = target: Sigma non-opioid intracellular receptor 1 (Cavia porcellus, UniProt Q60492); assay: Displacement of [3H](+)-pentazocine from guinea pig brain sigma 1 receptor
Sigma non-opioid intracellular receptor 1, sequence (Q60492 whole entry): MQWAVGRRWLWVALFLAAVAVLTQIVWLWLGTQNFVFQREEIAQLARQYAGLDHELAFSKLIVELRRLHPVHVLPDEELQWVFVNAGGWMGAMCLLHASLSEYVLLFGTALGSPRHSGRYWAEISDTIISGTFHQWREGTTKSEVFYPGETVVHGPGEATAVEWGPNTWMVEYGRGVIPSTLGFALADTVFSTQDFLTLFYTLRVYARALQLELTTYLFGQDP

5-hydroxytryptamine receptor 4, sequence (O70528 whole entry): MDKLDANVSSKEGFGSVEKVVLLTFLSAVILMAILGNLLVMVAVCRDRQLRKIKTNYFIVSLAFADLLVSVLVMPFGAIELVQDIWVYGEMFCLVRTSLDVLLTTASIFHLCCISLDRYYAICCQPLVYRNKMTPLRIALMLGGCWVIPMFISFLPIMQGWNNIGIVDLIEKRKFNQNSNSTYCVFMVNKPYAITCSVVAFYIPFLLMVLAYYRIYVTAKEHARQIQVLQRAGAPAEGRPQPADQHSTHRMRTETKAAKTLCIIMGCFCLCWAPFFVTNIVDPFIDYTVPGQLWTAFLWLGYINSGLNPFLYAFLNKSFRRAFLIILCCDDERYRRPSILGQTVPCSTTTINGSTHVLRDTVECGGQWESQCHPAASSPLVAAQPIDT

For `COC(=O)C1(c2ccc(C)cc2)CC1CN1CCC(O)(c2ccccc2)CC1` (configuration not stated), the Ki [1] was > 10 µM, the Ki (D(2) dopamine receptor) was 1.28 µM and the Ki (Glutamate NMDA receptor) was > 10 µM. For the same compound, the Ki [2] was > 10 µM, the Ki [3] was > 10 µM and the Ki [4] was > 10 µM. For the same compound, the Ki (D(1A) dopamine receptor) was > 10 µM, the Ki [5] was 0.605 µM and the Ki (Histamine H1 receptor) was 1.42 µM. For the same compound, the Activity (Rattus norvegicus [6]) was “Active”, the Activity (Rattus norvegicus [7]) was “Active” and the Ki [8] was 0.0015 µM.
